The source of these data is paper PMC6469399 (Chemistry (Weinheim an der Bergstrasse, Germany), 2019).

One may read the EC50 as the midpoint of the concentration-response curve.

Series [1] deals with T1, F508del-CFTR (Homo sapiens, UniProt P13569, DEL508-508). The series is classed as cell-based.
For series [2], the target named is T2, WT-CFTR (Homo sapiens, UniProt P13569). Nature of the series: Ussing chamber potentiation assay, WT CFBE41o- monolayers. In kind it is cell-based.
Series [3] has as its target T3, G551D-CFTR (Homo sapiens, UniProt P13569, G551D). Nature of the series: Ussing chamber potentiation assay, G551D CFBE41o- monolayers. The series is classed as cell-based.
Series [4] deals with T2, WT-CFTR. Nature of the series: Patch clamp analysis, macroscopic currents in excised inside-out patch. In kind it is biochemical.
Series [5] can be described thus: Metabolic stability in human hepatic microsomes. The series is classed as in vitro ADME.
The target in series [6] is T3, G551D-CFTR. Nature of the series: Ussing chamber potentiation assay, Fischer Rat Thyroid. The series is classed as cell-based.
Series [7] concerns the target T1, F508del-CFTR. Nature of the series: TECC. The series is classed as cell-based. The conditions noted are these: F508del CFBE41o- cells; % activity of the 3 μM VX-809 response. A digest of the protocol:
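F508del CFBE41o- monolayers were pre-incubated 24 h with a range of test-compound concentrations, with DMSO as vehicle and 3 μM VX-809 as positive control in every experiment. Equivalent current (ΔIeq) was recorded as AUC after forskolin (10 μM) + VX-770 (1 μM) stimulation, then CFTRinh-172 (20 μM) inhibition. Response is expressed as % of VX-809 response; n = 3–5; two-way ANOVA with Tukey test versus vehicle.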

On to `CC(C)(C)c1cc(C(C)(C)C)c(NC(=O)c2c[nH]c3ccccc3c2=O)cc1O` [VX-770, Ivacaftor], for which the EC50 turned out to be 1890 ± 1390 nM at F508del-CFTR [1]; 36.5 ± 21.3 nM on WT-CFTR [2]; 77.7 ± 27.2 nM on G551D-CFTR [3]; 1.3 ± 0.3 nM at WT-CFTR [4]; 428 ± 167 nM at G551D-CFTR [6]. Besides, the “Maximal Response WT CFBE” value at WT-CFTR [2] (WT CFBE41o-, % activity of the VX-770 response, Inactive = no statistically significant response above DMSO vehicle) is reported as 100.0%. Also, at G551D-CFTR [3] (G551D CFBE41o-, % activity of the VX-770 response, Inactive = no statistically significant response above DMSO vehicle), the “Maximal Response G551D CFBE” value turned out to be 100.0%. In addition, at WT-CFTR [4] (WT-CFTR patch clamp, 0.2 nM), the “increase of current at lowest dose tested” value was ~ 12%. In series [5] (calculated from CLINT, human), the “CLHEP, predicted hepatic clearance, human” value is on record as 14.4 mL min^−1 kg ^−1. Besides, the “CLINT, intrinsic clearance in human hepatic microsomes” value in series [5] (human hepatic microsomes) was determined as 45.6 mL min^−1 kg ^−1. In addition, the “Maximal Response G551D FRT” value on G551D-CFTR [6] (G551D FRT cells, % activity of the VX-770 response, Inactive = no statistically significant response above DMSO vehicle) was 100.0%.
Take `COc1ccc(C2(C(=O)Nc3ccc(C)c(-c4cccc(C(=O)O)c4)n3)CC2)cc1` [compound 33]: the “Maximal Response” value on F508del-CFTR [7] is given as 49.9%.
